Screens from PubChem BioAssay.
KCNK3 block – human KCNK3 channel inhibition, primary screen; B-score at 10 µM; AID 602410; CHO-KCNK3 thallium flux, FluxOR fluorescence; active compounds read low; 0.84% of 340,000 active;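 active = B-score under library mean minus 4 SD, starting fluorescence ratio at most library mean plus 5 SD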;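 also: more negative B-score means stronger inhibition of thallium flux through KCNK3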
hERG protect – shields human hERG channel from block by proarrhythmic agents; Q12809; CHO-hERG, FluxOR thallium flux, dofetilide IC70 present; activation (rescue from dofetilide block), less the hit threshold, % at 10 µM; 0.51% of 310,000 active;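 active = activation above the mean of controls blocked by dofetilide plus 5 SD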;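 also: thallium influx through hERG after potassium depolarization seen as dye fluorescence rise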
KCNQ1 pot – potentiators or activators of human KCNQ1 potassium channel; P51787; 0.35% of 310,000 active; CHO-K1 KCNQ1, thallium flux FluxOR fluorescence; active compounds read high; B-score at 10 µM;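 active = fluorescence ratio B-score, a plate-corrected score, at least three library SD, with initial intensity B-score within 5 SD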
Target sequence (P51787 whole entry, looked up): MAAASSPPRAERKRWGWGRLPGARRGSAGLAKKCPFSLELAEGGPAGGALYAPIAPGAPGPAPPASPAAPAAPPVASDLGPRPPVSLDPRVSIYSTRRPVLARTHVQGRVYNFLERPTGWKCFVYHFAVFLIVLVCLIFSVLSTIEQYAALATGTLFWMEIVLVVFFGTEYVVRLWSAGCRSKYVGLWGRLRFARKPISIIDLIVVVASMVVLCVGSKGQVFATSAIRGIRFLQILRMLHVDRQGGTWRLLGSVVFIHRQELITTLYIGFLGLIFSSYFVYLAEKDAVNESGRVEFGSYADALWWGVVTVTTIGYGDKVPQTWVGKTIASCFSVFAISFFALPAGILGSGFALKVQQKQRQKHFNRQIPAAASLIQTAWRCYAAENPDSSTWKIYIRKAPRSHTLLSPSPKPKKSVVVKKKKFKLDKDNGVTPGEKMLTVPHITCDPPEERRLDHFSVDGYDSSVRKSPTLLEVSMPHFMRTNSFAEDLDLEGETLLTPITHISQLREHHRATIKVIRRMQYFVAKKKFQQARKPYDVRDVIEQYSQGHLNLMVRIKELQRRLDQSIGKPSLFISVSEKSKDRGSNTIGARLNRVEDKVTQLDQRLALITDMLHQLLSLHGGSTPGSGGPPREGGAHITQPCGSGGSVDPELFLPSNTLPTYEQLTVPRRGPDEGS
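Assay system: CHO-K1 cells stably expressing KCNQ1. Medium: assay buffer for compound exposure, DMSO matched across wells. Timing: 37 °C overnight plating, 90-min dark dye load, 20-min compound pretreatment. Signal: kinetic FluxOR fluorescence, 10 s baseline plus 110 s post-stimulus.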
KCNK9 block – inhibitors of human KCNK9 two-pore domain potassium channel; Q9NPC2; HEK293 KCNK9, FluxOR thallium flux fluorescence; active compounds read low; B-score at 10 µM; 1.2% of 310,000 active;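 active = ratio B-score over 3 SD below the library mean, with starting fluorescence within 5 SD of its mean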;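 also: negative B-score means less thallium flux so channel inhibition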
Cl transport mod – modulators of human KCC2 chloride dependent transport | Q9H2X9 | KCC2 cells, thallium flux FluoZin-2 fluorescence | B-score of Tl+ flux slope (higher = more flux/activation; lower = inhibition) at 10 µM | 2.2% of 190,000 active;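 active = thallium flux slope and its plate-corrected score both differing from the plate sample mean at a set confidence after two filtering rounds, in either direction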;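 also: slope of fluorescence scaled to starting intensity during 10 to 20 s after thallium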
KCNQ1 inh – inhibitors of human KCNQ1 potassium channel; 1.3% of 310,000 active; CHO-K1 KCNQ1, FluxOR thallium flux fluorescence; active compounds read high; P51787; B-score at 10 µM; AID 2642;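 active = compounds whose thallium flux B-score, printed positive for inhibition, exceeds three library SD while starting fluorescence stays within three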;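 also: channel opened by potassium depolarization with thallium stimulus after 20 min compound exposure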
KCC2 sec1 – confirmation of human KCC2 transport modulators. shares compounds with Cl transport mod. HEK293-KCC2, thallium flux, FluoZin2 fluorescence; active compounds read high. normalised thallium flux (F/F0 slope) at 10 µM. 15% of 3,700 active. AID 1713;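 active = thallium flux slope above the same plate's solvent-only control mean plus 3 SD; inconclusive = the two replicate wells disagree; inactive = no significant difference from solvent-only control wells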
KCC2 bumet counter – thallium flux persisting under bumetanide in KCC2 cells, counter-screen secondary assay; AID 1714; HEK293-KCC2 + bumetanide/ouabain, thallium flux FluoZin2; active compounds read high; shares compounds with Cl transport mod; 49% of 3,700 active; normalized thallium flux at 10 µM;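 active = thallium entry rate above the same plate's blocked-transporter control wells by more than 3 SD; inconclusive = the two repeat wells disagree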;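 also: raw slope of fluorescence over initial fluorescence between 10 and 20 s after thallium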
KCC2 secondary2 – confirmation of human KCC2 transport modulators; shares compounds with Cl transport mod; HEK293-KCC2, thallium flux FluoZin2 fluorescence; actives lie on both sides; F/F0 rise rate, 10–20 s post-thallium; normalized thallium flux at 10 µM; 23% of 3,700 active; AID 1715;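 active = thallium flux slope more than 3 SD above or below the plate's solvent-only control mean, mostly below; inconclusive = the two repeat wells disagreed; inactive = no significant shift from solvent-only controls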;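 also: raw slope with 0.1% DMSO as baseline and bumetanide as block control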
HEK counter1 – acts in parental HEK cells, KCC2 counter-screen. shares compounds with Cl transport mod. HEK293 parental cells, thallium flux FluoZin2, ouabain; baseline-ratio fluorescence slope, 10–20 s after thallium. thallium flux rate (normalised fluorescence) at 10 µM. 46% of 3,700 active. AID 1716;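 active = thallium flux rate significantly above the same plate's solvent-only control wells, beyond their mean plus 3 SD; inconclusive = the two replicate wells gave conflicting results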
KCC2 ouabain – confirmation of human KCC2 modulators with ouabain. shares compounds with Cl transport mod. HEK293-KCC2, thallium flux FluoZin2 fluorescence; bidirectional: low = inhibitor, high = activator. raw Tl+ flux slope (below DMSO = inhibition, above = activation) at 10 µM. 48% of 3,700 active;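 active = thallium flux slope beyond 3 SD from same-plate DMSO control mean in most replicates, usually higher, sometimes lower; inconclusive = repeat tests gave conflicting results; inactive = no significant difference from controls in most replicates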;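 also: slope of initial-normalized fluorescence between seconds 10 and 20 after thallium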
HEK counter2 – counter-screen for KCC2 modulators: effect in parental HEK293 cells; shares compounds with Cl transport mod; thallium flux FluoZin-2 fluorescence slope; thallium flux slope at 10 µM; 33% of 3,700 active;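 active = thallium flux slope above the same plate's solvent-control mean plus 3 SD in both duplicate wells; inconclusive = duplicate wells that disagreed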;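 also: run without ouabain in cells lacking the KCC2 cotransporter; slope of fluorescence scaled to its starting value between 10 and 20 s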
Starred values were filed as active, the others as inactive; i = inactive; ? = inconclusive; nt = no result shown. In the library only some 4.1% were active in any assay of this set; here they are far more common.

SMILES	KCNK3 block	hERG protect	KCNQ1 pot	KCNK9 block	Cl transport mod	KCNQ1 inh	KCC2 sec1	KCC2 bumet counter	KCC2 secondary2	HEK counter1	KCC2 ouabain	HEK counter2
CC(C)c1ccc(/C=N/NC(=O)c2ccccc2Cl)cc1	i	-15	i	i	-4.4*	i	0.0054	0.005	0.024*	0.0072	?	0.01
NS(=O)(=O)c1ccc(NC(=O)CSc2n[nH]c(=O)n2C2CC2)cc1	i	nt	nt	nt	nt	nt	nt	nt	nt	nt	nt	nt
NC(=O)c1nc(C(=O)N2CCCCC2)c2ccccc2n1	i	nt	nt	nt	nt	nt	nt	nt	nt	nt	nt	nt
CC(C)CN(C(=O)c1ccc(C(F)(F)F)cc1)c1c(N)n(CC(C)C)c(=O)[nH]c1=O	i	-2	i	i	nt	i	nt	nt	nt	nt	nt	nt
Cc1ccc(Nc2c([N+](=O)[O-])c(=O)oc3ccccc23)cc1	i	-19	i	i	-2	i	nt	nt	nt	nt	nt	nt
CCN(CC)C(=O)CCCc1c[nH]c2ccccc12	i	2	i	i	-0.59	i	nt	nt	nt	nt	nt	nt
O=C(CN1CCN(S(=O)(=O)c2ccccc2)CC1)Nc1ccc2c(c1)CCC2	i	-11	i	i	6.2*	i	0.0065	0.0048	?	0.0076	0.017	0.011
COc1cc(-c2nnc(-c3cc(-c4ccccc4)nc4ccccc34)o2)cc(OC)c1OC	i	nt	nt	nt	nt	nt	nt	nt	nt	nt	nt	nt
Cc1ccc(S(=O)(=O)N2CCC(=O)N(C(COCc3ccccc3)Cc3ccccc3)CC2)cc1 (stereo not drawn)	i	-7	i	i	-5.9*	i	0.0091	0.0061	?	0.0072	0.015*	0.011
S=c1[nH]nc(-c2ccc3ccccc3n2)n1-c1ccccc1Cl	i	-8	i	i	6*	i	0.011	0.026*	0.033	0.013*	0.025	0.01
O=C(Oc1c(-c2ccccc2)c(=O)n2c3c(cccc13)CC2)c1ccccc1	i	-11	i	i	-4.4*	i	0.014	0.0035	0.027	0.0054*	0.013*	0.0072*
CCOC(=O)C1=C(CN2CCCCC2)NC(=O)NC1c1cc(C)ccc1C (stereo not drawn)	i	-13	i	i	nt	i	0.0056	0.0043	0.031	0.0073	0.019	0.01
COc1cccc(-c2noc(Cn3nc(C)c([N+](=O)[O-])c3C)n2)c1	i	-8	i	i	0.61	i	nt	nt	nt	nt	nt	nt
O=S(=O)(Nc1ccc(-n2cnnn2)cc1)c1ccc(Cl)s1	i	nt	nt	nt	nt	nt	nt	nt	nt	nt	nt	nt
O=C(Nc1ccc(N2CCCC2)c(Cl)c1)c1ccco1	i	-6	i	i	-0.85	i	nt	nt	nt	nt	nt	nt
CC(C)=CCc1cc(-c2oc3cc(O)cc(O)c3c(=O)c2O)ccc1O	i	-13	i	i	nt	i	nt	nt	nt	nt	nt	nt
CC(=O)c1c(C)[nH]c(-c2ccccc2)nc1=S	i	-3	i	i	14*	i	0.017*	0.022*	0.031	0.013*	0.025	?
CCCn1c(=O)c2ccccc2n2c(SCCOc3ccccc3)nnc12	i	-15	i	i	-4.9*	i	0.0058	0.0028*	?	0.0047*	?	0.0077*
CC(=O)Nc1ccc(C=NNC(=O)CCCC(=O)NN=Cc2ccc(NC(C)=O)cc2)cc1	i	nt	nt	nt	nt	nt	nt	nt	nt	nt	nt	nt
CC1=CN2C(=N)/C(=C/c3ccc(Sc4ccc(C)cc4)o3)C(=O)N=C2S1	i	-1	i	i	16*	i	0.0068	0.03*	?	0.042*	0.032*	0.021*
O=C(Cn1nc(-c2ccccc2F)ccc1=O)NCc1ccc2c(c1)OCO2	i	-8	i	i	-3.9*	i	?	0.0051	?	0.0077	0.014	0.01
CCc1c(C)sc(NC(=O)c2cc(C(C)C)on2)c1C#N	i	-15	i	i	7.3*	i	0.011	0.027*	0.039	?	0.031*	?
CC1=C(C(=O)Nc2ccc(CC(=O)NCc3ccccc3C)cc2)SCCO1	i	-10	i	i	nt	i	nt	nt	nt	nt	nt	nt
Cc1ccc(C2=CSC3=NNC4(CCCCC4)NN23)cc1	i	-21	i	i	-4.4*	i	0.0071	0.0058*	0.024*	0.0084	?	0.011
COc1ccc(C2=NN(C(=O)c3cccs3)C(O)(C(F)(F)F)C2)cc1 (stereo not drawn)	i	-6	i	i	4.9*	i	?	0.0093*	0.033	?	0.022	0.011
SMILES	KCNK3 block	hERG protect	KCNQ1 pot	KCNK9 block	Cl transport mod	KCNQ1 inh	KCC2 sec1	KCC2 bumet counter	KCC2 secondary2	HEK counter1	KCC2 ouabain	HEK counter2
O=C(NC(=S)N1CCN(C(c2ccccc2)c2ccccc2)CC1)c1ccc(S(=O)(=O)N2CCOCC2)cc1	i	-7	i	i	8.7*	i	0.006	0.024*	0.032	0.013*	?	?
N#CC(C(=O)Nc1cccc(Cl)c1)=C1Nc2ccccc2N1	i	-6	i	i	-1.1	i	nt	nt	nt	nt	nt	nt
CC(C)(C)OC(=O)[C@H](Cc1ccccc1)NC(=O)c1nc[nH]c1C(=O)N[C@@H](Cc1ccccc1)C(=O)OC(C)(C)C	i	-4	i	i	3.4*	i	0.0058	0.004	0.032	0.0072	0.019	0.0092
Cc1nn(-c2ccccc2)nc1C(=O)Nc1nnc(C(F)(F)F)s1	i	-18	i	i	24*	i	0.016*	0.049*	0.033	0.019*	0.04*	0.013*
COc1ccc(-c2cc(C(=O)N3CCN(C(c4ccccc4)c4ccccc4)CC3)no2)cc1OC	i	-10	i	i	0.11	i	nt	nt	nt	nt	nt	nt
O=C(CSc1nnc(-c2ccc(O)cc2)n1Cc1ccco1)N1CCc2ccccc2C1	i	-7	i	i	-3.7*	i	0.0071	0.004	0.023*	0.0069	0.013*	0.0099
CN(CC(=O)Nc1cccc(F)c1)C(=O)c1ccccc1Sc1ccccc1C#N	i	nt	nt	nt	nt	nt	nt	nt	nt	nt	nt	nt
